Laboratory results reported in ChEMBL document CHEMBL1255502, “A nonazole CYP51 inhibitor cures Chagas' disease in a mouse model of acute infection” (Antimicrob Agents Chemother, 2010).
The source made the active and inactive calls. The rule behind the calls is not given here.

What was measured:
[1] = system: Trypanosoma cruzi; assay: Antimicrobial activity against Trypanosoma cruzi infected in C3H mouse at 50 mg/kg, ip BID administered 24 hrs post infection measured after 12 days; type: functional, organism-based; parameters: dose 50 mg/kg
Method in brief: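 Female C3H mice (7–8 weeks, 17.5–18.0 g, five per group) infected i.p. with 10⁶ tissue-culture trypomastigotes of T. cruzi CA-I/72. The cruzain cysteine-protease inhibitor was given from 24 h postinfection: i.p. in 100 μl of 30% DMSO–70% ddH₂O, twice daily for 30 days. An untreated infected group served as control. Clinical signs (ascites, hind-leg weakness) were assessed at day 12 postinfection.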

[2] = biological target: Sterol 14-alpha demethylase (Trypanosoma cruzi (strain CL Brener)) (UniProt Q7Z1V1); settings: BESM, 10 uM
Sequence of Sterol 14-alpha demethylase (Trypanosoma cruzi (strain CL Brener)) (Q7Z1V1 whole entry, looked up, the tested form may be a part): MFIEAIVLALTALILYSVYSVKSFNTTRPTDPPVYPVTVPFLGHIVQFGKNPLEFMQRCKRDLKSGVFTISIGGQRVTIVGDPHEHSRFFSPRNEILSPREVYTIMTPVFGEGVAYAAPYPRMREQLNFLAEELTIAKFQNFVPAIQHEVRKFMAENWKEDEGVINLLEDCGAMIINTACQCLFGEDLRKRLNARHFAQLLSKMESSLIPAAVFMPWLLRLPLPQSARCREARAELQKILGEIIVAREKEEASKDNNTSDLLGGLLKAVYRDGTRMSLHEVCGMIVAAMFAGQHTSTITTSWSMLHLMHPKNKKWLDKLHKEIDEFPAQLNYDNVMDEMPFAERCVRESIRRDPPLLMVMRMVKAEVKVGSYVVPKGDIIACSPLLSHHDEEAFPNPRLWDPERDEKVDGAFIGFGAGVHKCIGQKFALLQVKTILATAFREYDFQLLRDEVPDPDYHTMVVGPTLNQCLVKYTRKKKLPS

[3] = biological target: Sterol 14-alpha demethylase (Trypanosoma cruzi (strain CL Brener)) (UniProt Q7Z1V1); assay: Inhibition of sterol 14-alpha-demethylase in Trypanosoma cruzi epimastigotes infected in BESM cells assessed as reduction in episterol content at 5 uM after 72 hrs; type: cell-based
Method in brief: (§1)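 Log-phase epimastigotes were grown axenically in BHT medium (fetal bovine serum, brain heart infusion) and exposed to 5 μM compound for 72 h, with untreated parasites as the control. Pellets were washed in PBS, extracted in chloroform for 24 h at room temperature, BSTFA-derivatized, and sterols were analysed by GC-MS on a DB5-MS column (200→300°C at 15°C/min).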

[4] = biological target: Sterol 14-alpha demethylase (Trypanosoma cruzi (strain CL Brener)) (UniProt Q7Z1V1); settings: BESM, 10 uM; remark: listed apart in the source
[5] = biological target: Sterol 14-alpha demethylase (Trypanosoma cruzi (strain CL Brener)) (UniProt Q7Z1V1); assay: Inhibition of sterol 14-alpha-demethylase in Trypanosoma cruzi amastigotes infected in BESM cells assessed as reduction in fecosterol content at 5 uM after 72 hrs; type: cell-based
Method in brief: (§2)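 T. cruzi CA-I/72 amastigotes were grown in BESM cells in RPMI 1640 with 5% heat-inactivated FCS at 37°C under 5% CO2. Monolayers were infected for 24 h, then the medium was replaced with 5 μM compound or DMSO; noninfected BESM cells served as a control. Lipids were extracted with chloroform, TMS-derivatized with BSTFA for 2 h, and sterols identified by GC-MS from [M−90]+ and [M+73]+ ions.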

[6] = biological target: Sterol 14-alpha demethylase (Trypanosoma cruzi (strain CL Brener)) (UniProt Q7Z1V1); settings: BESM, 10 uM; remark: listed apart in the source
[7] = biological target: Sterol 14-alpha demethylase (Trypanosoma cruzi (strain CL Brener)) (UniProt Q7Z1V1); assay: Inhibition of sterol 14-alpha-demethylase in Trypanosoma cruzi epimastigotes infected in BESM cells assessed as accumulation of lanosterol and eburicol precursors at 5 uM after 72 hrs; type: cell-based; method in brief: as §1
[8] = biological target: Sterol 14-alpha demethylase (Trypanosoma cruzi (strain CL Brener)) (UniProt Q7Z1V1); assay: Inhibition of sterol 14-alpha-demethylase in Trypanosoma cruzi amastigotes infected in BESM cells assessed as reduction in episterol content at 5 uM after 72 hrs; type: cell-based; method in brief: as §2
[9] = biological target: Sterol 14-alpha demethylase (Trypanosoma cruzi (strain CL Brener)) (UniProt Q7Z1V1); settings: BESM, 10 uM; remark: listed apart in the source
[10] = biological target: Sterol 14-alpha demethylase (Trypanosoma cruzi (strain CL Brener)) (UniProt Q7Z1V1); settings: BESM, 10 uM; remark: listed apart in the source
[11] = biological target: Sterol 14-alpha demethylase (Trypanosoma cruzi (strain CL Brener)) (UniProt Q7Z1V1); settings: BESM, 10 uM; remark: listed apart in the source
[12] = system: Trypanosoma cruzi; assay: Antimicrobial activity against Trypanosoma cruzi infected in C3H mouse at 40 mg/kg, ip BID administered 24 hrs post infection measured after 12 days; type: functional, organism-based; parameters: dose 40 mg/kg
Method in brief: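 Female C3H mice (7–8 weeks, 17.5–18.0 g, five per group) infected i.p. with 10⁶ tissue-culture trypomastigotes of T. cruzi CA-I/72. Dosing began 24 h postinfection: i.p. in 100 μl of 60% DMSO–40% ddH₂O, twice daily for 30 days. An untreated infected group served as control. Mice were scored for clinical signs (ascitic abdomen, hind-leg weakness) at day 12 postinfection.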

[13] = biological target: Sterol 14-alpha demethylase (Trypanosoma cruzi (strain CL Brener)) (UniProt Q7Z1V1); settings: BESM, 10 uM; remark: listed apart in the source
[14] = biological target: Sterol 14-alpha demethylase (Trypanosoma cruzi (strain CL Brener)) (UniProt Q7Z1V1); settings: BESM, 10 uM; remark: listed apart in the source
[15] = biological target: Sterol 14-alpha demethylase (Trypanosoma cruzi (strain CL Brener)) (UniProt Q7Z1V1); settings: BESM, 10 uM; remark: listed apart in the source
[16] = biological target: Sterol 14-alpha demethylase (Trypanosoma cruzi (strain CL Brener)) (UniProt Q7Z1V1); settings: BESM, 10 uM; remark: listed apart in the source
[17] = biological target: Sterol 14-alpha demethylase (Trypanosoma cruzi (strain CL Brener)) (UniProt Q7Z1V1); assay: Inhibition of sterol 14-alpha-demethylase in Trypanosoma cruzi epimastigotes infected in BESM cells assessed as reduction in fecosterol content at 5 uM after 72 hrs; type: cell-based; method in brief: as §1
[18] = biological target: Sterol 14-alpha demethylase (Trypanosoma cruzi (strain CL Brener)) (UniProt Q7Z1V1); assay: Inhibition of sterol 14-alpha-demethylase in Trypanosoma cruzi amastigotes infected in BESM cells assessed as accumulation of lanosterol and eburicol precursors at 5 uM after 72 hrs; type: cell-based; method in brief: as §2
[19] = biological target: Sterol 14-alpha demethylase (Trypanosoma cruzi (strain CL Brener)) (UniProt Q7Z1V1); assay: Inhibition of sterol 14-alpha-demethylase in Trypanosoma cruzi epimastigotes infected in BESM cell assessed as cell death at 0.25 uM after 72 hrs by electron microscopy; type: cell-based
[20] = biological target: Sterol 14-alpha demethylase (Trypanosoma cruzi (strain CL Brener)) (UniProt Q7Z1V1); assay: Inhibition of sterol 14-alpha-demethylase in Trypanosoma cruzi epimastigotes infected in BESM cell assessed as abnormalities in nuclear DNA at 0.25 uM after 72 hrs by electron microscopy; type: cell-based
[21] = biological target: Sterol 14-alpha demethylase (Trypanosoma cruzi (strain CL Brener)) (UniProt Q7Z1V1); assay: Inhibition of sterol 14-alpha-demethylase in Trypanosoma cruzi epimastigotes infected in BESM cell assessed as abnormalities in nuclear membrane at 0.25 uM after 72 hrs by electron microscopy; type: cell-based
[22] = biological target: Sterol 14-alpha demethylase (Trypanosoma cruzi (strain CL Brener)) (UniProt Q7Z1V1); assay: Inhibition of sterol 14-alpha-demethylase in Trypanosoma cruzi amastigotes infected in BESM cell assessed as appearance of large autophagic vesicles at 0.25 uM after 48 hrs by electron microscopy; type: cell-based
[23] = biological target: Sterol 14-alpha demethylase (Trypanosoma cruzi (strain CL Brener)) (UniProt Q7Z1V1); assay: Inhibition of sterol 14-alpha-demethylase in Trypanosoma cruzi amastigotes infected in BESM cell assessed as abnormalities in nuclear DNA at 0.25 uM after 72 hrs by electron microscopy; type: cell-based
[24] = biological target: Sterol 14-alpha demethylase (Trypanosoma cruzi (strain CL Brener)) (UniProt Q7Z1V1); assay: Inhibition of sterol 14-alpha-demethylase in Trypanosoma cruzi amastigotes infected in BESM cell assessed as cell death at 0.25 uM after 72 hrs by electron microscopy
[25] = biological target: Sterol 14-alpha demethylase (Trypanosoma cruzi (strain CL Brener)) (UniProt Q7Z1V1); assay: Inhibition of sterol 14-alpha-demethylase in Trypanosoma cruzi amastigotes infected in BESM cell assessed as blebbing of the cell membrane at 0.25 uM after 48 hrs by electron microscopy; type: cell-based
[26] = biological target: Sterol 14-alpha demethylase (Trypanosoma cruzi (strain CL Brener)) (UniProt Q7Z1V1); assay: Inhibition of sterol 14-alpha-demethylase in Trypanosoma cruzi amastigotes infected in BESM cell assessed as abnormalities in nuclear membrane at 0.25 uM after 72 hrs by electron microscopy; type: cell-based
[27] = biological target: Sterol 14-alpha demethylase (Trypanosoma cruzi (strain CL Brener)) (UniProt Q7Z1V1); assay: Inhibition of sterol 14-alpha-demethylase in Trypanosoma cruzi amastigotes infected in BESM cell assessed as swelling of nuclear membrane at 0.25 uM after 48 hrs by electron microscopy; type: cell-based
[28] = biological target: Sterol 14-alpha demethylase (Trypanosoma cruzi (strain CL Brener)) (UniProt Q7Z1V1); assay: Inhibition of sterol 14-alpha-demethylase in Trypanosoma cruzi epimastigotes infected in BESM cell assessed as effect on cell division at 0.25 uM after 72 hrs by electron microscopy; type: cell-based

CN1CCN(C(=O)N[C@@H](Cc2ccccc2)C(=O)N[C@H](/C=C/S(=O)(=O)c2ccccc2)CCc2ccccc2)CC1
Activity [1]: Active

CC1CCC(C(=O)NC(Cc2c[nH]c3ccccc23)C(=O)Nc2ccncc2)CC1 (centres undefined)
inhibition [2]: inactive | inhibition [3]: Active | inhibition [4]: Active | inhibition [5]: Active | inhibition [6]: inactive | inhibition [7]: Active | inhibition [8]: Active | inhibition [9]: Active | inhibition [10]: Active | inhibition [11]: inactive | Activity [12]: Active | inhibition [13]: Active | inhibition [14]: Active | inhibition [15]: Active | inhibition [16]: inactive | inhibition [17]: Active | inhibition [18]: Active

CC[C@@H]([C@H](C)O)n1ncn(-c2ccc(N3CCN(c4ccc(OC[C@@H]5CO[C@@](Cn6cncn6)(c6ccc(F)cc6F)C5)cc4)CC3)cc2)c1=O
inhibition [19]: inactive | inhibition [20]: inactive | inhibition [3]: Active | inhibition [21]: inactive | inhibition [22]: Active | inhibition [5]: Active | inhibition [23]: Active | inhibition [7]: Active | inhibition [8]: Active | inhibition [24]: Active | inhibition [25]: Active | inhibition [17]: Active | inhibition [26]: Active | inhibition [18]: Active | inhibition [27]: Active | inhibition [28]: inactive
